Laboratory results published in ChEMBL document CHEMBL4373703 (J Med Chem, 2019).
In brackets after ≈: the same amount, converted by molar mass. Activity calls are given as the source filed them. No cut-off for these calls is given here.

Columns and labels:
[1] = biological target: Voltage-gated inwardly rectifying potassium channel KCNH2 (Homo sapiens, UniProt Q12809); test: Inhibition of human ERG expressed in HEK293 cells at -80 mV holding potential by […]; assay type: cell-based
[2] = biological target: T1, Tyrosine-protein kinase Tec (Homo sapiens, UniProt P42680); test: Inhibition of N-terminal His6-tagged human TEC (174 to end aminoacids) expressed in baculovirus infected Sf21 cells at 1 uM; conditions: sf21, 1 µM
T1 sequence (P42680 whole entry): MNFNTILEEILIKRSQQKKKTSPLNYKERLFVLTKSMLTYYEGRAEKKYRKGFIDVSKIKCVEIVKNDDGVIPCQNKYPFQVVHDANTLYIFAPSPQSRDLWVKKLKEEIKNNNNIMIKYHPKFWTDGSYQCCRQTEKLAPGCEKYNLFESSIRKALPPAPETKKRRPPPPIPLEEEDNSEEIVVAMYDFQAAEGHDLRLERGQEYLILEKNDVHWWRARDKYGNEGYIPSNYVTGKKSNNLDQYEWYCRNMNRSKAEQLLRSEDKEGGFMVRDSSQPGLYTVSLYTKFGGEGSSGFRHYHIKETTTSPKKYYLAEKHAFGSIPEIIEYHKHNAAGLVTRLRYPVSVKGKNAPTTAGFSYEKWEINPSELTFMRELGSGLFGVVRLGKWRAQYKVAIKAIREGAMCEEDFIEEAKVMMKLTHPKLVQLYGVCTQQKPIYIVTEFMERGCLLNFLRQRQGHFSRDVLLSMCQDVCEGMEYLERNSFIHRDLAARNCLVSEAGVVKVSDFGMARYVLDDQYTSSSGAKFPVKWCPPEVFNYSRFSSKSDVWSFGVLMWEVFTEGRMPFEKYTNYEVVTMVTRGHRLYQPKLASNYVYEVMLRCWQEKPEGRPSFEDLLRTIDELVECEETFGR

[3] = Tmax in NMRI mouse at 3 mg/kg, po administered as suspension; assay type: ADME, organism-based; conditions: in vivo
Rattus norvegicus [4] = test: Antiarthritic activity in Lewis rat model of collagen-induced arthritis assessed as reduction in ankle histopathological scores at 1 mg/kg, po administered via gavage once daily starting from day 6 to day 16 relative to control; design: scale not given: the % may be the effect or the level left
[5] = Kinetic solubility of the compound; assay type: physicochemical; conditions: read-out: Kinetic_solubility
Mus musculus [6] = test: Inhibition of B cell activation in C57BL/6 mouse at 1 mg/kg, po after 24 hr relative to control; assay type: functional
Outline: (§1)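 Normal C57BL/6 mice received a single oral dose of 1 mg/kg and were tested in an in vivo B cell stimulation assay. Inhibition of B cell activation was read at 1 h and 24 h after dosing.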

[7] = Oral bioavailability in NMRI mouse at 3 mg/kg; assay type: ADME, organism-based; conditions: in vivo
Rattus norvegicus [8] = test: Antiarthritic activity in Lewis rat model of collagen-induced arthritis assessed as reduction in ankle histopathological scores at 3 mg/kg, po administered via gavage once daily starting from day 6 to day 16 relative to control; design: scale not given: the % may be the effect or the level left
[9] = Cmax in C57BL/6 mouse at 1 mg/kg, po; assay type: ADME, organism-based; design: dose 1 mg/kg, route oral; conditions: in vivo
Mus musculus [10] = test: Inhibition of B cell activation in C57BL/6 mouse at 1 mg/kg, po after 1 hr relative to control; assay type: functional; outline: as §1
[11] = Intrinsic clearance in human liver microsomes at 1 uM in presence of NADPH measured up to 30 mins by LC-MS/MS analysis; assay type: ADME, Microsome; conditions: read-out: CLH
[12] = Tmax in Wistar rat at 10 mg/kg, po administered as suspension; assay type: ADME, organism-based; conditions: in vivo
Mus musculus [13] = test: Inhibition of B cell activation in C57BL/6 mouse at 1 mg/kg, po after 0.25 hr relative to control; assay type: functional
Rattus norvegicus [14] = test: Antiarthritic activity in Lewis rat model of collagen-induced arthritis assessed as reduction in ankle histopathological scores at 0.3 mg/kg, po administered via gavage once daily starting from day 6 to day 16 relative to control; design: scale not given: the % may be the effect or the level left
Rattus norvegicus [15] = test: Antiarthritic activity in Lewis rat model of collagen-induced arthritis assessed as reduction in ankle histopathological scores at 10 mg/kg, po administered via gavage once daily starting from day 6 to day 16 relative to control; design: scale not given: the % may be the effect or the level left
[16] = Stability of the compound in plasma (unknown origin) assessed as compound remaining at 4 hrs; assay type: ADME, cell-free; conditions: read-out: Stability
Mus musculus [17] = test: Antiarthritic activity in […] model of collagen-induced arthritis assessed as reduction in ankle swelling at 30 mg/kg, po administered via gavage once daily starting from day 6 to day 16 and measured from day 10 to day 17 by caliper method; assay type: functional, organism-based
Outline: (§2)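 Female Lewis rats with semi-established type II collagen arthritis were dosed by oral gavage once daily on days 6–16 with vehicle (20% hydroxypropyl-beta-cyclodextrin in H2O), test agent (0.3–30 mg/kg) or methotrexate 0.1 mg/kg. Ankle thickness was measured daily by caliper, and animals were terminated on day 17. n = 10 per treatment group, 4 normal controls; ANOVA vs vehicle, P ≤ 0.05.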

[18] = Half-life in NMRI mouse plasma at 1 mg/kg, iv or 3 mg/kg, po administered as suspension; assay type: ADME, organism-based
[19] = Oral bioavailability in Wistar rat at 10 mg/kg; assay type: ADME, organism-based; conditions: in vivo
[20] = Apparent permeability across apical to basolateral side in human Caco2 cells at 1 uM incubated for 2 hrs by LC-MS/MS analysis; assay type: ADME, cell-based; conditions: Caco-2
[21] = Half-life in Wistar rat plasma at 2 mg/kg, iv or 10 mg/kg, po administered as suspension; assay type: ADME, organism-based
Mus musculus [22] = test: Antiarthritic activity in […] model of collagen-induced arthritis assessed as reduction in ankle swelling at 10 mg/kg, po administered via gavage once daily starting from day 6 to day 16 and measured from day 11 to day 17 by caliper method; assay type: functional, organism-based; outline: as §2
[23] = Half-life in Mongrel dog plasma at 1 mg/kg, iv or 3 mg/kg, po administered as suspension; assay type: ADME, organism-based, Canis lupus familiaris
[24] = Tmax in Mongrel dog at 3 mg/kg, po administered as suspension; assay type: ADME, organism-based, Canis lupus familiaris; conditions: in vivo
Rattus norvegicus [25] = test: Antiarthritic activity in Lewis rat model of collagen-induced arthritis assessed as reduction in ankle histopathological scores at 30 mg/kg, po administered via gavage once daily starting from day 6 to day 16 relative to control; design: scale not given: the % may be the effect or the level left
Mus musculus [26] = test: Antiarthritic activity in […] model of collagen-induced arthritis assessed as reduction in ankle swelling at 3 mg/kg, po administered via gavage once daily starting from day 6 to day 16 and measured from day 11 to day 17 by caliper method; assay type: functional, organism-based; outline: as §2

Sequence of Voltage-gated inwardly rectifying potassium channel KCNH2 (Q12809 whole entry): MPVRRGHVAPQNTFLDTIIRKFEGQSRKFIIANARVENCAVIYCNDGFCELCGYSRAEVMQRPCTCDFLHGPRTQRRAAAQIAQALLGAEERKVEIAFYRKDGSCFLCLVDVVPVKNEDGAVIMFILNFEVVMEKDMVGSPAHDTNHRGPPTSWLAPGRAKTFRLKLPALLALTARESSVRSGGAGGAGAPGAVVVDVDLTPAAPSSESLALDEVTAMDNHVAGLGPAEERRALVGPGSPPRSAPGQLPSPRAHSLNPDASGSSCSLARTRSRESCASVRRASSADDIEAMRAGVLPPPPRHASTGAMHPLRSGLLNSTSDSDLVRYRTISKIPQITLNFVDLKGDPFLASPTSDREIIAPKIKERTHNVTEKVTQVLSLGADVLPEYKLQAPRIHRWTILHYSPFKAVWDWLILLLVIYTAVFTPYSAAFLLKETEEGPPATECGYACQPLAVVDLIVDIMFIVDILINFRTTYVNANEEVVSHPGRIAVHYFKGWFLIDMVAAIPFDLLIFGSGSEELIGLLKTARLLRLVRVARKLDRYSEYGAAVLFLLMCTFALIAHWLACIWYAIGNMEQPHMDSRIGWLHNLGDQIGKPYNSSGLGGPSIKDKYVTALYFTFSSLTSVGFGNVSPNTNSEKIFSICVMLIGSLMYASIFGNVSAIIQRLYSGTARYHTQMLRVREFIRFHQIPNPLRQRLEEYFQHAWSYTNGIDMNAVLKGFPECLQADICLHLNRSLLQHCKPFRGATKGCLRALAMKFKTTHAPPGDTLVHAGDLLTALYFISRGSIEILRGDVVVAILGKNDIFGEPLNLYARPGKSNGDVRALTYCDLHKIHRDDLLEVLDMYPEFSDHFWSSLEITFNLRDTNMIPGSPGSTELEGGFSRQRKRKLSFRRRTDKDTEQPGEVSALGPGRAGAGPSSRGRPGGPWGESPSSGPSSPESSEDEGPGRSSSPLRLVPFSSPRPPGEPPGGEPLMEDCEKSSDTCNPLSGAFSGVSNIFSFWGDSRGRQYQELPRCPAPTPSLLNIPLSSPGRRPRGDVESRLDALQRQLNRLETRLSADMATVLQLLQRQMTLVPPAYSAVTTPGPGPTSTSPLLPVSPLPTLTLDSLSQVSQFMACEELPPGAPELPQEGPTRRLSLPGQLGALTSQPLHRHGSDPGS

C=CC(=O)N1CCC(CNc2ncnc(N)c2-c2ccc(Oc3ccccc3)cc2)CC1 [EVOBRUTINIB]
Ki [1]: 3.1 µM | inhibition (INH) [2]: Active | Tmax [3]: 0.25 to 1 h | Activity (Rattus norvegicus [4]): 3% | solubility kinetic [5]: 60 µM (≈ 25.8 µg/mL) | inhibition (INH) (Mus musculus [6]): 25% | bioavailability [7]: ≤ 25% | Activity (Rattus norvegicus [8]): 42% | Cmax [9]: 52 nM | inhibition (INH) (Mus musculus [10]): 71% | microsomal CLint at 1 µM [11]: 110 µL/min/mg | Tmax [12]: 0.25 to 1 h | inhibition (INH) (Mus musculus [13]): 17% | Activity (Rattus norvegicus [14]): 1% | Activity (Rattus norvegicus [15]): 63% | remaining at 4 h [16]: 81% | Activity (Mus musculus [17]): Active | half-life [18]: 1 h | bioavailability [19]: < 5% | Papp A→B at 2 h, 1 µM [20]: 22 ×10⁻⁶ cm/s | half-life [21]: 1 h | Activity (Mus musculus [22]): Active | half-life [23]: 1 h | Tmax [24]: 0.25 to 1 h | Activity (Rattus norvegicus [25]): 94% | Activity (Mus musculus [26]): Active
